From paper PMC12519076 (RSC Advances, 2025)
Read-outs that look alike come from different tables or passages of the source.

Assays:
[1] = type: in vivo, mice; details: for Detection in the brain: oral administration; for Detection in plasma: mice sacrificed 12 h after food intake
In short: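 Male C57BL/6 mice, 7 weeks old, fed a high-fat diet with 1% w/w orange peel extract for 6 weeks, with 0.65% carnitine in drinking water. Tissues were homogenized under liquid nitrogen. Tissues, plasma (cardiac puncture, EDTA) and urine were extracted in methanol with 0.1% DMSO; taxifolin was the internal standard. Separation on a C30 column with a formic acid water/acetonitrile gradient; positive ESI, SRM. Values expressed as tissue–peel ratio.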

[2] = following intraperitoneal administration; cited from earlier work
[3] = type: in vivo, mice; details: by number of metabolites identified
In short: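 Male C57BL/6 mice, from 7 weeks old, given high-fat chow containing 1% w/w orange peel extract for 6 weeks, with 0.65% carnitine in water. Methanol/0.1% DMSO extracts were run by UHPLC on a C30 column at 40 °C, 0.1% formic acid water/acetonitrile gradient 2–100% B, 0.2 mL min−1, with Q-Exactive Orbitrap detection. Metabolites were assigned to parent PMFs by key-ion patterns.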

[4] = tested on: spatial learning impairments induced by Aβ1-42; details: oral administration for four weeks; cited from earlier work
acetylcholinesterase = details: cortex and hippocampus; cited from earlier work

Compound	Detection in the brain [1]	Detection in the kidney [1]	Detection in the liver [1]	Detection in plasma [1]	Detection in the testes ([1]; testes)	other results
COc1ccc(-c2cc(=O)c3c(OC)c(OC)c(OC)c(OC)c3o2)cc1 [PMF 6, tangeretin]	found	detected	detected	detected	not detected	
COc1ccc(-c2oc3c(OC)c(OC)cc(O)c3c(=O)c2OC)cc1OC [PMF 9, 5-hydroxy-3,7,8,3′,4′-pentamethoxyflavone]	not detected		detected			
COc1ccc(-c2oc3c(OC)c(OC)c(OC)c(O)c3c(=O)c2OC)cc1OC [PMF 11, 5-hydroxy-3,6,7,8,3′,4′-hexamethoxyflavone]	not detected		not detected			
COc1ccc(-c2cc(=O)c3cc(OC)c(OC)c(OC)c3o2)cc1OC [PMF 1, 6,7,8,3′,4′-pentamethoxyflavone]	found			detected	detected	
COc1ccc(-c2cc(=O)c3c(OC)c(OC)c(OC)cc3o2)cc1OC [PMF 10, sinensetin]	found		detected			
COc1cc(-c2cc(=O)c3c(OC)c(OC)c(OC)c(OC)c3o2)ccc1O [4′-demethylnobiletin]						Detection in the brain [2]: detected in the brain
COc1ccc(-c2cc(=O)c3c(O)c(OC)c(OC)c(OC)c3o2)cc1OC [PMF 8, 5-hydroxy-6,7,8,3′,4′-pentamethoxyflavone]	not detected	detected	detected		detected	Extent of metabolism among the 11 PMFs [3]: most extensively metabolized; Feces-peel ratio relative to that of PMF 11 ([1]; feces): twice as high; Testes-to-peel ratio relative to the detected major PMFs 1 and 4 ([1]; testes): 10 to 14 times
COc1ccc(-c2cc(=O)c3c(OC)c(OC)c(OC)c(OC)c3o2)cc1OC [PMF 3, nobiletin]	found	detected	detected	detected	not detected	Effect on spatial learning impairments induced by Aβ1-42, Morris water maze test [4]: prevent spatial learning impairments; Extent of metabolism among the 11 PMFs [3]: most extensively metabolized; Acetylcholinesterase activity (acetylcholinesterase): enhanced; Urine–peel ratio relative to other non-hydroxylated PMFs ([1]; urine): approximately two times higher
COc1ccc(-c2oc3c(OC)c(OC)c(OC)c(OC)c3c(=O)c2OC)cc1OC [PMF 5, 3,5,6,7,8,3′,4′-heptamethoxyflavone]	found		detected	detected	not detected	
